# Assay results: ChEMBL document CHEMBL5357038, “Highly efficient, catalyst-free, one-pot sequential four-component synthesis of novel spiroindolinone-pyrazole scaffolds as anti-Alzheimer agents: in silico study and biological screening” (RSC Med Chem, 2024)
# Activity calls are given as the source filed them. No cut-off for these calls is given here.
# Columns and labels:
# Acetylcholinesterase [1] = molecular target: T1, Acetylcholinesterase (Homo sapiens, UniProt P22303); assay: Inhibition of AChE (unknown origin)
# T1 sequence (P22303 whole entry): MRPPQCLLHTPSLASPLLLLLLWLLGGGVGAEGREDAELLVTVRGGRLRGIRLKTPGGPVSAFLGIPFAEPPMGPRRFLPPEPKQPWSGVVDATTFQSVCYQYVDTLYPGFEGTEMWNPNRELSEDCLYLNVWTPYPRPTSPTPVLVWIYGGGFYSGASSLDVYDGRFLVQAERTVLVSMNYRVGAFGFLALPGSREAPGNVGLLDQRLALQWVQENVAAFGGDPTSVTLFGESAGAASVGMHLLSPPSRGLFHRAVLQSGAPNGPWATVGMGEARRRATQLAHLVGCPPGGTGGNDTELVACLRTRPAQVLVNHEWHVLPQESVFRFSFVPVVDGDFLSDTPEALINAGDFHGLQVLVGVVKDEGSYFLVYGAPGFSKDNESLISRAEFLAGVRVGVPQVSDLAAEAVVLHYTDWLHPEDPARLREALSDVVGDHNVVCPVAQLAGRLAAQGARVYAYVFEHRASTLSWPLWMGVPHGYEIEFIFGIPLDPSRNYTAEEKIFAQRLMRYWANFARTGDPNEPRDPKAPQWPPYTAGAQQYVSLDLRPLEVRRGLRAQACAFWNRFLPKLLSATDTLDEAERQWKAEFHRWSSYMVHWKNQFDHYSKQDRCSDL
# Cholinesterase [2] = molecular target: T2, Cholinesterase (Homo sapiens, UniProt P06276); assay: Inhibition of BuChE (unknown origin)
# T2 sequence (P06276 whole entry): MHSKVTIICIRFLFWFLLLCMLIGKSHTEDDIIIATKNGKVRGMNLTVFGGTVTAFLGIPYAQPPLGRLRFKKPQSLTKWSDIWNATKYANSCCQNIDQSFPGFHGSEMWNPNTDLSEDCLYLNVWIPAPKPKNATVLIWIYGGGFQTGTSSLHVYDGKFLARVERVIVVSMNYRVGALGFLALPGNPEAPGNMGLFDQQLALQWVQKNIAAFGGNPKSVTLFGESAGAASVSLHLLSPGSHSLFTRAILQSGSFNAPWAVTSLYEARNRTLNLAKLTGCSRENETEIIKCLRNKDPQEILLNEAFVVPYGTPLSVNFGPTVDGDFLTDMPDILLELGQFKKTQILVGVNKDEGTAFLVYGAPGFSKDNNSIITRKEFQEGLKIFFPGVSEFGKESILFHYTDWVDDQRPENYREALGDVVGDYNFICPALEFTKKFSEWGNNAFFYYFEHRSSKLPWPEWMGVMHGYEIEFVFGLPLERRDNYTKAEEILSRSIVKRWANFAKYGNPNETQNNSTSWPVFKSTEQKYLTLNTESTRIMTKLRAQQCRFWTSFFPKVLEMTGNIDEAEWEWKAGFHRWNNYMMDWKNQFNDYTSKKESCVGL
# [3] = Cytotoxicity against human MC65 cells assessed as reduction in cell viability; format: functional
# Acetylcholinesterase [4] = molecular target: T1, Acetylcholinesterase; assay: Inhibition of AChE (unknown origin) at 50 uM by Ellman's method relative to control
# Acetylcholinesterase [5] = molecular target: T1, Acetylcholinesterase; assay: Inhibition of AChE (unknown origin) by Ellman's method
# Cholinesterase [6] = molecular target: T2, Cholinesterase; assay: Inhibition of BuChE (unknown origin) at 50 uM by Ellman's method relative to control
# Cholinesterase [7] = molecular target: T2, Cholinesterase; assay: Inhibition of BuChE (unknown origin) by Ellman's method
# Acetylcholinesterase [8] = molecular target: T1, Acetylcholinesterase; assay: Inhibition of AChE (unknown origin) using acetylthiocholine as substrate incubated for 15 mins by DTNB reagent based Ellman's method
# Cholinesterase [9] = molecular target: T2, Cholinesterase; assay: Inhibition of BuChE (unknown origin) incubated for 15 mins by DTNB reagent based Ellman's method
# Acetylcholinesterase [10] = molecular target: T1, Acetylcholinesterase; assay: Mixed type inhibition of AChE (unknown origin) assessed as increase in Km at 2 to 12 uM by Lineweaver-burk plot analysis; conditions: dose 2-12 µM
# In short: (§1)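 AChE kinetics run with acetylthiocholine substrate at 0.1–1 mM, with no inhibitor and with several inhibitor concentrations. Lineweaver–Burk double-reciprocal plots (1/V vs 1/[S]) across the inhibitor concentrations assigned the inhibition type and gave Km. Ki was estimated from a secondary plot of the slopes against inhibitor concentration.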
# Acetylcholinesterase [11] = molecular target: T1, Acetylcholinesterase; assay: Mixed type inhibition of AChE (unknown origin) assessed as change in Vmax by Lineweaver-burk plot analysis; conditions: dose 2-12 µM; in short: as §1
# Acetylcholinesterase [12] = molecular target: T1, Acetylcholinesterase; assay: Mixed type inhibition of AChE (unknown origin) assessed as inhibition constant by Lineweaver-burk plot analysis; in short: as §1
# SH-SY5Y [13] = assay: Cytotoxicity against human SH-SY5Y cells assessed as reduction in cell viability at 50 uM by MTT assay; format: functional
# In short: (§2)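 SH-SY5Y cells were grown in DMEM/F12 with 15% FBS, penicillin (100 units per ml) and streptomycin (100 μg ml−1) at 37 °C in humidified 5% CO2/95% air. After treatment, MTT was added at 0.5 mg ml−1 final for a further 2 h. Formazan was dissolved in DMSO and read at 540 nm. Untreated control cells were set as 100% viability.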
# SH-SY5Y [14] = assay: Cytotoxicity against human SH-SY5Y cells assessed as reduction in cell viability at 5 uM by MTT assay; format: functional, cell-based; in short: as §2
# Acetylcholinesterase [15] = molecular target: T1, Acetylcholinesterase; assay: Inhibition of AChE (unknown origin) assessed as inhibition constant; in short: as §1
# [16] = Selectivity index, ratio of Ki for inhibition of AChE (unknown origin) to Ki for inhibition of BuChE (unknown origin)
SMILES,inhibition (Acetylcholinesterase [4]),inhibition (Cholinesterase [6]),further results
O=C(Nc1cccc(-c2cc(-c3ccc(Cl)cc3)n[nH]2)c1)c1ccccc1,,,IC50 (Acetylcholinesterase [1]): 1.94 µM; IC50 (Cholinesterase [2]): 1.17 µM; Activity [3]: 90%
O=C1Nc2ccc([N+](=O)[O-])cc2C12NNC(Nc1ccc(Cl)cc1)=C2[N+](=O)[O-] (centres undefined),65.9%,21.8%,IC50 (Acetylcholinesterase [5]): 37.1 µM
Cc1ccccc1NC1=C([N+](=O)[O-])C2(NN1)C(=O)Nc1ccc(Br)cc12 (centres undefined),51.8%,34%,IC50 (Acetylcholinesterase [5]): 41.7 µM
Cc1ccccc1NC1=C([N+](=O)[O-])C2(NN1)C(=O)Nc1ccc(Cl)cc12 (centres undefined),21.9%,73.8%,IC50 (Cholinesterase [7]): 9.13 µM
COc1ccc2c(c1)C1(NNC(Nc3ccc(C)c(C)c3)=C1[N+](=O)[O-])C(=O)N2 (centres undefined),inactive,52.3%,IC50 (Cholinesterase [7]): 47.3 µM
O=C1Nc2c(C(F)(F)F)cccc2C12NNC(Nc1cccc3ccccc13)=C2[N+](=O)[O-] (centres undefined),39.1%,inactive,
CCOP(=O)(OCC)C(NCc1cccs1)c1cn(-c2ccccc2)nc1-c1ccc(Cl)cc1 (centres undefined),,,IC50 (Acetylcholinesterase [8]): 0.017 µM; IC50 (Cholinesterase [9]): 6.33 µM
O=C1Nc2ccccc2C12NNC(Nc1cccc(Cl)c1)=C2[N+](=O)[O-] (centres undefined),75.5%,13.9%,IC50 (Acetylcholinesterase [5]): 6.02 µM; inhibition (Acetylcholinesterase [10]): Active; inhibition (Acetylcholinesterase [11]): Dose-Dependent Effect; Ki (Acetylcholinesterase [12]): 5.59 µM; Activity (SH-SY5Y [13]): 64.81%; Activity (SH-SY5Y [14]): inactive
Cc1ccc(NC2=C([N+](=O)[O-])C3(NN2)C(=O)Nc2ccccc23)cc1 (centres undefined),30.5%,56.5%,IC50 (Cholinesterase [7]): 25.1 µM
Cc1ccccc1NC1=C([N+](=O)[O-])C2(NN1)C(=O)Nc1ccc([N+](=O)[O-])cc12 (centres undefined),71.6%,38.9%,IC50 (Acetylcholinesterase [5]): 15.5 µM
COc1ccc(NC2=C([N+](=O)[O-])C3(NN2)C(=O)Nc2ccc(OC)cc23)cc1 (centres undefined),29.7%,inactive,
Cc1cc(-c2cc3cc([N+](=O)[O-])ccc3oc2=O)n[nH]1,,,IC50 (Acetylcholinesterase [1]): 16.3 µM
Cc1ccc(NC2=C([N+](=O)[O-])C3(NN2)C(=O)Nc2ccccc23)cc1C (centres undefined),29.4%,31.1%,
Cc1cc(Cl)cc2c1N(C)C(=O)/C2=N\NC(=S)Nc1cccc(S(N)(=O)=O)c1,,,Ki (Acetylcholinesterase [15]): 0.52 µM; Ratio Ki [16]: 37.7
Cc1ccccc1NC1=C([N+](=O)[O-])C2(NN1)C(=O)Nc1c(C(F)(F)F)cccc12 (centres undefined),63.1%,37.5%,IC50 (Acetylcholinesterase [5]): 17 µM
Cc1ccccc1NC1=C([N+](=O)[O-])C2(NN1)C(=O)Nc1ccccc12 (centres undefined),35.4%,60.1%,IC50 (Cholinesterase [7]): 20 µM
COc1ccc(NC2=C([N+](=O)[O-])C3(NN2)C(=O)Nc2ccccc23)cc1 (centres undefined),47.8%,53.4%,IC50 (Cholinesterase [7]): 34.7 µM
NS(=O)(=O)c1cccc(NC(=S)N/N=C2\C(=O)N(Cc3ccccc3)c3ccc([N+](=O)[O-])cc32)c1,,,Ki (Acetylcholinesterase [15]): 0.22 µM
COc1ccc(OC)c(NC2=C([N+](=O)[O-])C3(NN2)C(=O)Nc2ccc([N+](=O)[O-])cc23)c1 (centres undefined),55.1%,25.1%,IC50 (Acetylcholinesterase [5]): 42.6 µM
O=C1Nc2ccccc2C12NNC(Nc1ccc(O)cc1)=C2[N+](=O)[O-] (centres undefined),41%,12.9%,
O=C1Nc2ccccc2C12NNC(Nc1ccc(Cl)cc1)=C2[N+](=O)[O-] (centres undefined),13.9%,14.9%,
O=C1Nc2c(C(F)(F)F)cccc2C12NNC(Nc1cccc(Cl)c1)=C2[N+](=O)[O-] (centres undefined),20.6%,18.8%,
